Results of several laboratories.
Compare with care: the assays were run in different laboratories.
Target: Mitogen-activated protein kinase 9 (MAPK9, Homo sapiens, UniProt P45984)

assay	conditions	quantity	value	Compound
enzyme activity, inhibitor	10 µM	remaining activity	90%	CC(C)(C)C(=O)c1sc(NC2CCCCC2)nc1N
cell-free assay	0.5 µM	remaining signal	97.5%	Clc1ccc(Nc2nnc(Cc3ccncc3)c3ccccc23)cc1
enzyme activity, inhibitor	5 µM	remaining activity	34.1%	O=C(Nc1cnn(-c2csc(C(=O)NC3COC3)c2)c1)Nc1ccccc1Cl
thermal stability, DSF	10 µM	ΔTm	0 °C	Cn1c2c(c3ccc(Cl)c(Cl)c31)C(C#N)C1(CCOCC1)NC2=O (centres unmarked)
cell-free assay	0.5 µM	remaining signal	89.4%	Oc1cccc(-c2nc(N3CCOCC3)c3oc4ncccc4c3n2)c1
cell-free assay, competition with immobilised ligand	1 µM	remaining binding	82%	C[C@@H](c1cccc(C#N)c1)n1cc(Cl)cc(C(N)=O)c1=N
thermal stability, DSF	10 µM	ΔTm	0.4 °C	Cn1c2c(c3ccc(Cl)c(Cl)c31)C(C#N)C(C)(C)NC2=O (centres unmarked)
cell-free assay, competition with immobilised ligand	1 µM	remaining binding	86%	O=C1CCc2cc(Nc3cc(OC4CCOCC4)c([N+](=O)[O-])cc3Cl)ccc2N1
enzyme activity, inhibitor	5 µM	remaining activity	22.7%	O=C(Nc1cnn(-c2csc(C(=O)NC3COC3)c2)c1)Nc1c(F)cccc1Cl
cell-free assay	0.5 µM	remaining signal	97.1%	N#CCCc1ccc2c(c1)-c1[nH]c3ccc([N+](=O)[O-])cc3c1CC(=O)N2
enzyme activity, inhibitor	1 µM	activity vs control	104%	COc1cc(/C=C/C(=O)CC(=O)/C=C/c2ccc(O)c(OC)c2)ccc1O
cell-free assay, competition with immobilised ligand	1 µM	remaining binding	95%	Cn1nc(C(F)(F)F)cc1-c1cnc(N2CCc3cc(S(=O)(=O)Nc4c(F)cc(Cl)cc4F)cc(N4CCCC4=O)c32)nc1
enzyme activity, inhibitor, radiometric	1 µM	remaining activity	98%	COc1cc(Nc2cnc(C#N)c(O[C@H](C)CN(C)C)n2)ncc1-c1cnn(C)c1
enzyme activity, inhibitor	10 µM	remaining activity	100%	Oc1cccc(-c2nc(N3CCOCC3)c3oc4ncccc4c3n2)c1
cell-free assay, competition with immobilised ligand	1 µM	remaining binding	100%	FC(F)(F)c1ccc2c(c1)nc(-c1cccnc1)n2C1CC1
enzyme activity, inhibitor	10 µM	remaining activity	81%	Nc1nc(Nc2ccccc2)sc1C(=O)c1c(F)cccc1F

assay	conditions	quantity	value	Compound
cell-free assay, competition with immobilised ligand	1 µM	remaining binding	71%	COc1ccc2c(O[C@@H]3C[C@H]4C(=O)N[C@]5(C(=O)O)CC5/C=C\CCCCC[C@H](NC(=O)OC5CCCC5)C(=O)N4C3)cc(-c3csc(NC(=O)C(C)C)n3)nc2c1C (some centres unmarked)
cell-free assay	0.5 µM	remaining signal	61.4%	O=C1NC(=O)c2cc(Nc3ccc(F)cc3)c(Nc3ccc(F)cc3)cc21
cell-free assay, competition with immobilised ligand	1 µM	remaining binding	92%	CC(=O)N1CCC(c2ccc(C(=O)NC3=NCCN3)cc2C(F)(F)F)CC1
thermal stability, DSF	10 µM	ΔTm	0.7 °C	N#CC1c2c([nH]c3c(Cl)c(Cl)ccc23)C(=O)NC12CCCCC2 (racemic)
enzyme activity, inhibitor	10 µM	remaining activity	89%	Cn1c(=O)n(-c2ccc(C(C)(C)C#N)cc2)c2c3cc(-c4cnc5ccccc5c4)ccc3ncc21
enzyme activity, inhibitor	0.1 µM	inhibition	-4.8%	CC/C(=N\NC(=O)NCc1cccc(O)c1)c1ccc(O)c(C)c1O
enzyme activity, inhibitor, radiometric	1 µM	remaining activity	105%	CC(C)(C)c1nc(-c2cccc(NS(=O)(=O)c3c(F)cccc3F)c2F)c(-c2ccnc(N)n2)s1
enzyme activity, inhibitor	1 µM	inhibition	5%	COc1cc2ncnc(Nc3ccc(Oc4ccccc4)cc3C)c2cc1OC
thermal stability, DSF	10 µM	ΔTm	-0.1 °C	Cn1c2c(c3ccc(Cl)c(Cl)c31)C(C#N)C1(CCCC1)NC2=O (centres unmarked)
cell-free assay, competition with immobilised ligand	1 µM	remaining binding	95%	Cc1nccc(COC(=O)N2C[C@@H]3[C@@H](CNC(=O)c4ccc5[nH]nnc5c4)[C@@H]3C2)n1
enzyme activity, inhibitor	0.3 µM	inhibition	7%	CNC(=O)c1cc(Oc2ccc(NC(=O)Nc3ccc(Cl)c(C(F)(F)F)c3)cc2)ccn1
enzyme activity, inhibitor	1 µM	inhibition	< 10%	CCCS(=O)(=O)Nc1ccc(F)c(C(=O)c2c[nH]c3ncc(-c4ccc(Cl)cc4)cc23)c1F
cell-free assay, inhibitor	20 µM	remaining signal	0%	Nc1ncnc2occ(-c3ccc(NC(=O)Nc4cc(C(F)(F)F)ccc4F)cc3)c12
cell-free assay, competition with immobilised ligand	0.1 µM	remaining binding	95%	CNC(=O)c1ccc(Nc2ncc(C(F)(F)F)c(NCc3nccnc3N(C)S(C)(=O)=O)n2)cc1
thermal stability, DSF	10 µM	ΔTm	0.8 °C	CC1(C)NC(=O)c2[nH]c3c(Cl)c(Cl)ccc3c2C1C#N (centres unmarked)
enzyme activity, inhibitor	1 µM	inhibition	12.4%	CN(c1ncccc1CNc1nc(Nc2ccc3c(c2)CC(=O)N3)ncc1C(F)(F)F)S(C)(=O)=O
